# According to ChEMBL document CHEMBL5678814, “Novel Mps1 Kinase Inhibitors with Potent Antitumor Activity” (Mol Cancer Ther, 2016):
# Active and inactive are the calls of the source. The rule behind the calls is not given here.
# Columns and labels:
# [1] = system: LU387; test: Antitumor activity against human LU387 cells xenografted female athymic NMRI mouse model assessed as reduction in tumor size at 20 mg/kg,iv administered twice daily intermittent for 1 days on/6 days off; format: functional, organism-based; details: time 7.0 day, in the assay text read “once daily” for “twice daily”
# Method in brief: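 LU387 patient-derived tumor fragments (4–5 mm) transplanted s.c. into the flank of nude mice. Treatment started at ~40 mm2. Paclitaxel i.v. at 20 mg/kg once weekly (1 on/6 off). Tumor area (longest diameter × perpendicular) measured by caliper two to three times weekly. T/C computed from end-of-study tumor areas; 8–10 mice/group.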
# [2] = system: A2780cis; test: Antitumor activity against human A2780cis cells implanted female athymic NMRI mouse model assessed as induction in KNL1 at Thr-875 phosphorylation at 24 mg/kg,iv administered once for 1 day by immunohistochemical staining; format: functional, organism-based
# Method in brief: (§1)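 A2780cis tumors (2×10^6 cells in 100% Matrigel, s.c.) in female NMRI nude mice. Paclitaxel i.v. once at 24 mg/kg on day 1, started at ~52–60 mm2 tumor area. Tumors harvested 36 h after first treatment. Paraffin sections stained with rabbit anti-pThr875 KNL1 or anti-CASC5 (total KNL1), both 1:400. Positive pixels above background scored in three fields per slide.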
# [3] = system: A2780cis; test: Antitumor activity against human A2780cis cells implanted female athymic NMRI mouse model assessed as change in KNL1 total level at 24 mg/kg,iv administered for 1 day by immunohistochemical staining; format: functional, organism-based; method in brief: as §1
# [4] = system: A2780cis; test: Antitumor activity against human A2780cis cells xenografted in female athymic NMRI mouse assessed as increase in necrosis at 24 mg/kg,iv administered once for 1 day and measured after 8 hrs by H&E staining
# [5] = system: A2780cis; test: Antitumor activity against human A2780cis cells xenografted in female athymic NMRI mouse assessed as increase in apoptosis at 24 mg/kg,iv administered once for 1 day and measured after 8 hrs by H&E staining
# [6] = system: A2780cis; test: Antitumor activity against human A2780cis cells xenografted in female athymic NMRI mouse assessed as induction in atypical mitoses at 24 mg/kg,iv administered once for 1 day and measured after 8 hrs by H&E staining
# [7] = system: KATO III stomach cancer cell line; test: Antiproliferative activity against human KATO III stomach cancer cell line assessed as cell growth inhibition incubated for 96 hrs by MTS assay; format: functional, cell-based
# [8] = Half life in male Wistar rat plasma at 0.5 mg/kg, iv measured after 24 hrs by LC/-MS/MS analysis; format: ADME, organism-based
# [9] = Volume of distribution at steady state in male Wistar rat plasma at 0.5 mg/kg, iv measured after 24 hrs by LC/-MS/MS analysis; format: ADME, organism-based; details: read-out: Vdss
# [10] = Clearance in male Wistar rat blood at 0.5 mg/kg, iv measured after 24 hrs by LC/-MS/MS analysis; format: ADME, organism-based
# [11] = Tmax in male Wistar rat plasma at 0.5 mg/kg, po measured after 24 hrs by LC/-MS/MS analysis; format: ADME, organism-based
# Method in brief: (§2)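 Male Wistar rats given 0.5 mg/kg orally. Plasma collected from 8 min to 24 h, precipitated with ice-cold acetonitrile (1:5), and analysed by LC/MS-MS. Cmax and Tmax read directly from concentration–time profiles.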
# [12] = Cmax in male Wistar rat plasma at 0.5 mg/kg, po measured after 24 hrs by LC/-MS/MS analysis; format: ADME, organism-based; method in brief: as §2
# [13] = Oral bioavailability in male Wistar rat plasma at 0.5 mg/kg measured after 24 hrs by LC/-MS/MS analysis; format: ADME, organism-based
# [14] = Half life in female CD1 mouse plasma at 1 mg/kg, iv measured after 24 hrs by LC/-MS/MS analysis; format: ADME, organism-based
# Method in brief: (§3)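 Female CD1 mice received a single iv bolus of 1.0 mg/kg in 50% PEG 400, 10% ethanol and 40% water. Plasma was sampled at 2, 5, 15, 30 and 45 min and at 1, 2, 4, 6, 8 and 24 h, precipitated with ice-cold acetonitrile (1:5), and supernatants were quantified by LC/MS-MS. Parameters were estimated from plasma concentration data, with AUC by the log-linear trapezoidal rule.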
# [15] = Volume of distribution at steady state in female CD1 mouse plasma at 1 mg/kg, iv measured after 24 hrs by LC/-MS/MS analysis; format: ADME, organism-based; details: read-out: Vdss; method in brief: as §3
# [16] = Clearance in female CD1 mouse blood at 1 mg/kg, iv measured after 24 hrs by LC/-MS/MS analysis; format: ADME, organism-based
# Method in brief: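 Single dose to female mice, i.v. as bolus (1.0 mg/kg) or oral (1 mg/kg), in 50% PEG 400/10% ethanol/40% water. Plasma sampled up to 24 h: 2 min–24 h after i.v., 8 min–24 h after p.o. Samples precipitated with ice-cold acetonitrile (1:5) and analysed by LC/MS-MS. AUC by log-linear trapezoidal rule; Cmax and Tmax read directly from the profiles.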
# [17] = Antitumor activity against human A2780cis cells xenografted female athymic NMRI mouse model assessed as T/C ratio at 5 mg/kg, po administered twice daily intermittent for 2 days on/5 days off; format: functional; details: time 7 day
# [18] = Toxicity in human A2780cis cells xenografted female athymic NMRI mouse model assessed as change in body weight at 5 mg/kg, po administered twice daily intermittent for 2 days on/5 days off; format: organism-based; details: in vivo, 168 h, time 7 day
# Method in brief: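 A2780cis cells (2×10^6 in 100% Matrigel) implanted s.c. in athymic mice. Treatment started at ~30 mm2. Oral dosing twice daily, 2 days on/5 days off, with PEG 400/ethanol/Solutol vehicle controls. Dose based on individual body weight. Body weight monitored two to three times weekly as toxicity measure; >20% loss deemed toxic.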
# [19] = system: NCI-H1299; test: Synergistic antitumor activity against human NCI-H1299 cells xenografted female athymic NMRI mouse model assessed as MTD at 3 mg/kg,po administered twice daily intermittent for 2 days on/5 days off in the presence of paclitaxel relative to control; format: functional; details: time 7 day
# [20] = Synergistic toxicity in human NCI-H1299 cells xenografted female athymic NMRI mouse model assessed as body weight loss at 3 mg/kg,po administered twice daily intermittent for 2 days on/5 days off in the presence of paclitaxel relative to control; format: organism-based; details: in vivo, 168 h, time 7 day
# Method in brief: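 NCI-H1299 cells (3×10^6 in 100% Matrigel) implanted s.c. in the inguinal region of athymic mice. Treatment started on day 8 at ~30 mm2. Mps1 inhibitor given p.o. 3 mg/kg twice daily, 2 days on/5 off. Paclitaxel i.v. 20 mg/kg once weekly, given within 1 h of the inhibitor on the same day. Body weight tracked two to three times weekly; >20% loss deemed toxic.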
# [21] = Antitumor activity against human A2780cis cells implanted female athymic NMRI mouse model assessed as reduction in KNL1 at Thr-875 phosphorylation at 4 mg/kg,po administered for 2 days by immunohistochemical staining relative to control; format: functional; set-up: scale not given: the % may be the effect or the level left; details: time 2 day
# [22] = Antitumor activity against human A2780cis cells implanted female athymic NMRI mouse model assessed as reduction in KNL1 at Thr-875 phosphorylation at 2 mg/kg,po administered for 2 days by immunohistochemical staining relative to control; format: functional; set-up: scale not given: the % may be the effect or the level left; details: time 2 day
# [23] = Tmax in female NMRI mouse plasma at 1 mg/kg, po measured after 24 hrs by LC/-MS/MS analysis
# [24] = Cmax in female NMRI mouse plasma at 1 mg/kg, po measured after 24 hrs by LC/-MS/MS analysis
# [25] = Oral bioavailability in female NMRI mouse plasma at 1 mg/kg measured after 24 hrs by LC/-MS/MS analysis
# [26] = system: Caov-3 cell line; test: Antiproliferative activity against human Caov-3 cell line assessed as cell growth inhibition incubated for 96 hrs by crystal violet staining; details: Caov-3, 96 h
# [27] = system: LXF-289 cell line; test: Antiproliferative activity against human LXF-289 cell line assessed as cell growth inhibition incubated for 96 hrs by crystal violet staining; details: LXF-289, 96 h
# [28] = system: SUM149PT; test: Synergistic antitumor activity against human SUM149 cells xenografted female athymic NMRI mouse model assessed as MTD at 1.5 mg/kg,po administered twice daily intermittent for 2 days on/5 days off measured after 48 days treatment in the presence of paclitaxel relative to control; details: time 48 day
smiles,measurement,setting,value
CC(=O)O[C@H]1C(=O)[C@@]2(C)[C@H]([C@H](OC(=O)c3ccccc3)[C@]3(O)C[C@H](OC(=O)[C@H](O)[C@@H](NC(=O)c4ccccc4)c4ccccc4)C(C)=C1C3(C)C)[C@]1(OC(C)=O)CO[C@@H]1C[C@@H]2O,Activity,[1],Active
same,Activity,[2],Active
same,Activity,[3],Active
same,Activity,[4],Active
same,Activity,[5],Active
same,Activity,[6],Active
COc1ccc(Oc2cc(NCCC(F)(F)F)c3ncc(-c4ccc(C(=O)NC5CC5)c(C)c4)n3n2)c(F)c1F [BAY-1217389],IC50,[7],> 300 nM
same,half-life,[8],7.8 h
same,Vd,[9],2.2 L/kg
same,clearance,[10],9 mL/min/kg
same,Tmax,[11],1.5 h
same,Cmax,[12],177 ng/mL
same,bioavailability,[13],73%
same,half-life,[14],4.1 h
same,Vd,[15],2.7 L/kg
same,clearance,[16],13.7 mL/min/kg
same,T/C,[17],0.53
same,Activity,[18],Non-Toxic
same,MED,[19],60%
same,Activity,[20],> 10%
same,Activity,[21],80%
same,Activity,[22],60%
same,Tmax,[23],7 h
same,Cmax,[24],74 ng/mL
same,bioavailability,[25],37%
same,IC50,[26],36 nM
same,IC50,[27],3.3 nM
same,MED,[28],30%
